Data published in ChEMBL document CHEMBL5143539, “Synthesis and evaluation of dual-action kanglemycin-fluoroquinolone hybrid antibiotics” (Bioorg Med Chem Lett, 2022).
Converted amounts (≈) assume the structure as drawn.

Experiments:
Staphylococcus aureus [1] = experiment: Antibacterial activity against rifampicin resistant Staphylococcus aureus harboring RpoBH481Y mutant assessed as inhibition of bacterial growth; type: functional
Staphylococcus aureus [2] = experiment: Antibacterial activity against wild type Staphylococcus aureus assessed as inhibition of bacterial growth; type: functional
Staphylococcus aureus [3] = experiment: Antibacterial activity against ciprofloxacin resistant Staphylococcus aureus harboring ParCS80F and GyrAS84L double mutant assessed as inhibition of bacterial growth; type: functional
Staphylococcus aureus [4] = experiment: Antibacterial activity against Staphylococcus aureus harboring RpoBH481Y/ParCS80F/GyrAS84L triple mutant assessed as inhibition of bacterial growth; type: functional
Escherichia coli = experiment: Antibacterial activity against Escherichia coli assessed as inhibition of bacterial growth; type: functional
Method in brief: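 Run in duplicate, with the same result obtained in each trial.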

HEK293 = experiment: Cytotoxicity against HEK293 cells; type: toxicity, cell-based, Homo sapiens

| SMILES | MIC (Staphylococcus aureus [1]) [µg/mL] | MIC (Staphylococcus aureus [2]) [µg/mL] | MIC (Staphylococcus aureus [3]) [µg/mL] | MIC (Staphylococcus aureus [4]) [µg/mL] | MIC (Escherichia coli) [µg/mL] | IC50 (HEK293) [µg/mL] |
| --- | --- | --- | --- | --- | --- | --- |
| CC(=O)O[C@H]1[C@H](C)[C@H](O)[C@H](C)[C@@H](O)[C@@H](C(C)OC(=O)C(C)(C)CC(=O)O)/C=C/C=C(/C)C(=O)Nc2c3oc4cc(NCCCCCCCCC(=O)N5Cc6cc(-c7ccc8c(=O)c(C(=O)O)cn(C9CC9)c8c7OC(F)F)ccc6[C@H]5C)cc(O)c4nc-3c3c4c(c(C)c(O)c3c2=O)O[C@](C)(O/C=C/[C@H](O[C@H]2C[C@@H]3OCO[C@@H]3[C@@H](C)O2)[C@H]1C)C4=O (stereo not given in full) | 8 (≈ 4.8 µM) | 4 (≈ 2.4 µM) | 4 (≈ 2.4 µM) | > 64 | > 64 | > 64 |
| CC(=O)O[C@H]1[C@H](C)[C@H](O)[C@H](C)[C@@H](O)[C@@H](C(C)OC(=O)C(C)(C)CC(=O)O)/C=C/C=C(/C)C(=O)Nc2c3oc4cc(NCCCCCC(=O)N5Cc6cc(-c7ccc8c(=O)c(C(=O)O)cn(C9CC9)c8c7OC(F)F)ccc6[C@H]5C)cc(O)c4nc-3c3c4c(c(C)c(O)c3c2=O)O[C@](C)(O/C=C/[C@H](O[C@H]2C[C@@H]3OCO[C@@H]3[C@@H](C)O2)[C@H]1C)C4=O (stereo not given in full) | 4 (≈ 2.46 µM) | 1 (≈ 0.615 µM) | 2 (≈ 1.23 µM) | > 64 | > 64 | > 64 |
| CC(=O)O[C@H]1[C@H](C)[C@H](O)[C@H](C)[C@@H](O)[C@@H](C(C)OC(=O)C(C)(C)CC(=O)O)/C=C/C=C(/C)C(=O)Nc2c3oc4cc(NCCCN5Cc6cc(-c7ccc8c(=O)c(C(=O)O)cn(C9CC9)c8c7OC(F)F)ccc6[C@H]5C)cc(O)c4nc-3c3c4c(c(C)c(O)c3c2=O)O[C@](C)(O/C=C/[C@H](O[C@H]2C[C@@H]3OCO[C@@H]3[C@@H](C)O2)[C@H]1C)C4=O (stereo not given in full) | 8 (≈ 5.1 µM) | 4 (≈ 2.55 µM) | 16 (≈ 10.2 µM) | > 64 | > 64 | > 64 |
| CC(=O)O[C@H]1[C@H](C)[C@H](O)[C@H](C)[C@@H](O)[C@@H](C(C)OC(=O)C(C)(C)CC(=O)O)/C=C/C=C(/C)C(=O)Nc2c3oc4cc(NCCCN5CCN(c6cc7c(cc6F)c(=O)c(C(=O)O)cn7C6CC6)CC5)cc(O)c4nc-3c3c4c(c(C)c(O)c3c2=O)O[C@](C)(O/C=C/[C@H](O[C@H]2C[C@@H]3OCO[C@@H]3[C@@H](C)O2)[C@H]1C)C4=O (stereo not given in full) | 8 (≈ 5.43 µM) | 4 (≈ 2.71 µM) | 4 (≈ 2.71 µM) | > 64 | 16 (≈ 10.9 µM) | 44 (≈ 29.9 µM) |
| CC(=O)O[C@H]1[C@H](C)[C@H](O)[C@H](C)[C@@H](O)[C@@H](C(C)OC(=O)C(C)(C)CC(=O)O)/C=C/C=C(/C)C(=O)Nc2c3oc4cc(NCCCNC5(c6c(F)cc7c(=O)c(C(=O)O)cn8c7c6OC[C@@H]8C)CC5)cc(O)c4nc-3c3c4c(c(C)c(O)c3c2=O)O[C@](C)(O/C=C/[C@H](O[C@H]2C[C@@H]3OCO[C@@H]3[C@@H](C)O2)[C@H]1C)C4=O (stereo not given in full) | > 64 | 4 (≈ 2.74 µM) | 4 (≈ 2.74 µM) | > 64 | 64 (≈ 43.8 µM) | > 64 |
| CC(=O)O[C@H]1[C@H](C)[C@H](O)[C@H](C)[C@@H](O)[C@@H](C(C)OC(=O)C(C)(C)CC(=O)O)/C=C/C=C(/C)C(=O)Nc2c3oc4cc(N5CCCn6nc(C(=O)N7Cc8cc(-c9ccc%10c(=O)c(C(=O)O)cn(C%11CC%11)c%10c9OC(F)F)ccc8[C@H]7C)cc6C5)cc(O)c4nc-3c3c4c(c(C)c(O)c3c2=O)O[C@](C)(O/C=C/[C@H](O[C@H]2C[C@@H]3OCO[C@@H]3[C@@H](C)O2)[C@H]1C)C4=O (stereo not given in full) | > 64 | 16 (≈ 9.55 µM) | 16 (≈ 9.55 µM) | > 64 | > 64 | > 64 |
| COc1c(N2CCCC(N(C)CCCNc3cc(O)c4nc5c6c7c8c(C)c(O)c6c(=O)c(c-5oc4c3)NC(=O)/C(C)=C\C=C\[C@H](C(C)OC(=O)C(C)(C)CC(=O)O)[C@H](O)[C@@H](C)[C@@H](O)[C@@H](C)[C@H](OC(C)=O)[C@H](C)[C@@H](O[C@H]3C[C@@H]4OCO[C@@H]4[C@@H](C)O3)/C=C/O[C@@](C)(O8)C7=O)C2)c(F)cc2c(=O)c(C(=O)O)cn(C3CC3)c12 (stereo not given in full) | 16 (≈ 10.4 µM) | 8 (≈ 5.22 µM) | 8 (≈ 5.22 µM) | > 64 | > 64 | > 64 |
| CC(=O)O[C@H]1[C@H](C)[C@H](O)[C@H](C)[C@@H](O)[C@@H](C(C)OC(=O)C(C)(C)CC(=O)O)/C=C/C=C(/C)C(=O)Nc2c3oc4cc(N5CCC(CCCC(=O)N6Cc7cc(-c8ccc9c(=O)c(C(=O)O)cn(C%10CC%10)c9c8OC(F)F)ccc7[C@H]6C)CC5)cc(O)c4nc-3c3c4c(c(C)c(O)c3c2=O)O[C@](C)(O/C=C/[C@H](O[C@H]2C[C@@H]3OCO[C@@H]3[C@@H](C)O2)[C@H]1C)C4=O (stereo not given in full) | > 64 | 64 (≈ 38.4 µM) | 64 (≈ 38.4 µM) | > 64 | > 64 | > 64 |
| COc1c(N2C[C@@H]3CCCN(CCCNc4cc(O)c5nc6c7c8c9c(C)c(O)c7c(=O)c(c-6oc5c4)NC(=O)/C(C)=C\C=C\[C@H](C(C)OC(=O)C(C)(C)CC(=O)O)[C@H](O)[C@@H](C)[C@@H](O)[C@@H](C)[C@H](OC(C)=O)[C@H](C)[C@@H](O[C@H]4C[C@@H]5OCO[C@@H]5[C@@H](C)O4)/C=C/O[C@@](C)(O9)C8=O)[C@@H]3C2)c(F)cc2c(=O)c(C(=O)O)cn(C3CC3)c12 (stereo not given in full) | 16 (≈ 10.4 µM) | 1 (≈ 0.648 µM) | 1 (≈ 0.648 µM) | > 64 | > 64 | 38 (≈ 24.6 µM) |
| COc1c(N2C[C@@H]3CCCN(c4cc(O)c5nc6c7c8c9c(C)c(O)c7c(=O)c(c-6oc5c4)NC(=O)/C(C)=C\C=C\[C@H](C(C)OC(=O)C(C)(C)CC(=O)O)[C@H](O)[C@@H](C)[C@@H](O)[C@@H](C)[C@H](OC(C)=O)[C@H](C)[C@@H](O[C@H]4C[C@@H]5OCO[C@@H]5[C@@H](C)O4)/C=C/O[C@@](C)(O9)C8=O)[C@@H]3C2)c(F)cc2c(=O)c(C(=O)O)cn(C3CC3)c12 (stereo not given in full) | 8 (≈ 5.38 µM) | 0.5 (≈ 0.336 µM) | 0.5 (≈ 0.336 µM) | > 64 | 32 (≈ 21.5 µM) | > 64 |
